Bioassay records from PubChem BioAssay.
This is a sample that favours compounds with a hit; in the whole collection about 1.8% have one here.
DDE Tn6 FP inh: inhibitors of Tn6 peptide binding to fibrin DD(E), primary screen, biochemical, fluorescence polarization, human fibrin, Tn6 probe; Fibrin DD(E) TRITC-Tn6 fluorescence polarization displacement; inhibition, % at 8.3 µM; AID 720509, 2013; 0.21% of 370,000 active;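 active = inhibition above a per-campaign cutoff: mean of compounds within control limits plus 3 SD, cut at about 15% in these data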;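 note: 0% = median of all compound wells on the plate and 100% = blocking peptide control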
Target sequence (P02675 whole entry, looked up): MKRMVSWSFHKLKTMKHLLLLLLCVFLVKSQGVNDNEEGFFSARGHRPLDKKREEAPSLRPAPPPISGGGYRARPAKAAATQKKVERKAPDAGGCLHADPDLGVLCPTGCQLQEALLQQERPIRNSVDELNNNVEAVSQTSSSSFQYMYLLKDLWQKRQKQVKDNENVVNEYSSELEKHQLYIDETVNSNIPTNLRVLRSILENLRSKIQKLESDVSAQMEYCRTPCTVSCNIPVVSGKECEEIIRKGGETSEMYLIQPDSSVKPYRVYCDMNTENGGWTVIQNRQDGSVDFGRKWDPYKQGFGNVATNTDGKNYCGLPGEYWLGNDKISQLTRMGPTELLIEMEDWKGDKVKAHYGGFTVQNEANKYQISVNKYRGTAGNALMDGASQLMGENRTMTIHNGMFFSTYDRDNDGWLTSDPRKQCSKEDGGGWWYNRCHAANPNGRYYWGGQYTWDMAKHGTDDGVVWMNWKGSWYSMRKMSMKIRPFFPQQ
HTRA1 inhibitor: HTRA1 serine protease inhibitors, primary screen, biochemical, fluorescence polarization, HTS; Q92743; recombinant HTRA1, FP-rhodamine activity-based probe; inhibition, % at 5.96 µM; 0.5% of 340,000 active; in the data active = inhibition above about 36%;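 note: 0% = enzyme with DMSO and 100% = wells lacking enzyme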
DDE Tn7 FP inh: inhibitors of Tn7 peptide binding to fibrin DD(E), primary screen, biochemical, fluorescence polarization, human fibrin, Tn7 probe; Fibrinogen beta chain (Homo sapiens), P02675; FP displacement of FITC-Tn7 peptide from fibrin DD(E); 0% = median of compound wells per plate; inhibition, % at 8.3 µM; 0.13% of 370,000 active;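 active = inhibition above the mean of compounds falling within the control limits plus 3 SD of them, cut at about 14% in these data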;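 note: 0% = plate median of compound wells and 100% = 10 µM Aha-Tn7 peptide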
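Test system – human fibrin DD(E) · Times – 10 min preincubation, 3 h with tracer, room temperature · Detection – fluorescence polarization of the labelled Tn7 tracer · Measure – percent inhibition normalized to high-control wells · Benchmarks – high control wells with 10 µM unlabelled Aha-Tn7 peptide (full inhibition) · Repeats – singlicate testing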
SIAE primary: human SIAE inhibitors, primary screen, biochemical, fluorescence polarization, FP-Rh probe, 1536-well HTS; Sialate O-acetylesterase (Homo sapiens), Q9HAT2; SIAE FP-Rh probe binding; inhibition, % at 9.66 µM; 0.69% of 370,000 active; AID 1053197, 2014;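 active = inhibition above a cutoff: mean of compounds within the control limits plus 3 SD of those, cut at about 17% in these data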;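 note: 0% = plate median of compound wells and 100% = probe without SIAE protein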
mABHD4 FP: ABHD4 inhibitors, primary screen, biochemical, fluorescence polarization, mouse; (Lyso)-N-acylphosphatidylethanolamine lipase (Mus musculus), Q8VD66; purified mABHD4, FP-Rh probe fluorescence polarization; inhibition, % at 8.92 µM; 0.54% of 370,000 active; AID 720543, 2013;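 active = inhibition exceeding the mean over every tested compound plus 3 SD, cut at about 30% in these data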;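 note: 0% = plate median of compound wells and 100% = S159A mutant with DMSO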
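Doses – 8.92 µM, single dose · Material – wild-type mouse ABHD4 protein · Replication – single well per compound (singlicate) · Measure – percent inhibition of probe binding, normalized to plate controls · Schedule – 45 min compound pre-incubation plus 60 min probe step, 25 °C · Detection – fluorescence polarization with parallel and perpendicular emission, 525/598 nm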
TCR-CD3 inh: inhibitors of human TCR-CD3 interaction, primary screen, biochemical, fluorescence, TAMRA-labeled TCR probe. inhibition, % at 9.4 µM. 0.37% of 360,000 active. AID 651800, 2012; in the data active = inhibition above about 19%;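 note: recombinant mutant TCR 2C K166C tagged with TAMRA read by polarization; 0% = receptor in buffer alone and 100% = receptor with positive control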
SIAE confirm: human SIAE inhibitors, retest, confirmation, biochemical, fluorescence polarization, FP-Rh probe, triplicate; 13% of 2,300 active; shares compounds with SIAE primary; inhibition, % at 9.66 µM; AID 1117263, 2014; SIAE FP-Rh activity-based probe;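 active = mean inhibition of the replicates above the hit cutoff set in the primary screen, cut at about 17% in these data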;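 note: 0% = SIAE with DMSO and probe and 100% = probe without SIAE; inhibitors lower polarization as more probe stays unbound to SIAE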
* = called active by the depositor; . = no result given.

SMILES	DDE Tn6 FP inh	HTRA1 inhibitor	DDE Tn7 FP inh	SIAE primary	mABHD4 FP	TCR-CD3 inh	SIAE confirm
O=C(CCl)N1c2ccccc2SCC1c1ccccc1 (stereo not drawn)	0	-2	-6	19*	-1	1	3
O=C(CNS(=O)(=O)c1cccc(Br)c1)NCCCc1ccccc1	-1	-5	3	20*	-5	-1	-9
O=C(O)CCCn1cc(NC(=O)c2cccc(F)c2)cn1	1	12	-3	20*	0	4	1
Cc1cc(N/N=C/c2ccccc2)nc(NCc2ccccc2)n1	-13	-6	-3	0	12	3	.
CCN(Cc1cn(Cc2ccc(C)cc2)nn1)S(=O)(=O)c1ccccc1Br	0	.	-2	2	0	.	.
COC(=O)[C@]12C[C@H](CC(=O)N3CCC(c4ccccc4)CC3)C(=O)N(CCC3=CCCCC3)C1=C[C@H](C1CCCC1)O[C@@H]2C	8	.	6	2	8	.	.
CCN1CCN(Cc2ccc(NC(=O)c3ccc(C)c(NC(=O)C(=O)c4c[nH]c5ccccc45)c3)cc2C(F)(F)F)CC1	-6	-85	0	-22	-35	8	.
CC(=O)c1ccc2c(c1)C1C=CCC1C(c1ccncc1)N2 (stereo not drawn)	2	15	-1	8	21	0	.
CCOCCCNCC(=O)N1CCN(S(=O)(=O)c2ccc(C)cc2)CC1	6	6	-4	17*	-2	-2	-1
Oc1cccc(Nc2c3ccccc3nc3ccccc23)c1	2	10	5	4	10	4	.
COc1ccc(NC(=O)/C=C/c2ccccc2)cn1	-1	4	-6	2	3	-6	.
O=c1oc2ccccc2nc1/C=C(O)/C=C/c1ccc(F)cc1	-8	3	-7	0	24	1	.
Cc1ccc(NC(=O)c2ccc(NCC3CCCO3)c([N+](=O)[O-])c2)cc1Cl (stereo not drawn)	1	-6	-8	72*	0	-2	0
Cc1ccccc1NC(=O)COC(=O)C1(C)CC1(Cl)Cl (stereo not drawn)	0	-5	1	19*	-2	7	12
CCCCCCCCN1CCS(=O)(=O)N(Cc2ccc(OC)cc2)C(C(=O)OC)C1 (stereo not drawn)	-2	.	9	3	-5	.	.
O=C(CNc1ccc(F)cc1)N/N=C/c1c(O)ccc2ccccc12	-2	32	-8	15	18	8	.
O=S(=O)(c1ccc(C(F)(F)F)cc1)N1CCCc2nc(-c3ccc(Br)cc3)ccc21	-6	.	-5	3	1	-2	.
CN1C(=O)/C(=C/c2ccc(-c3ccccc3[N+](=O)[O-])o2)SC1=Nc1ccc(Cl)c(C(=O)O)c1	1	10	-4	19*	17	8	15
Cc1nc2cc(NC(=O)N3CCN(c4ccccn4)CC3)ccc2o1	-3	-5	5	1	1	-1	.
O=C(/C=N/O)Nc1ccc2sc3ccccc3c2c1	2	-7	5	61*	-8	0	50*
CCCCN1CCN=C1N(C)C	-8	4	7	17*	0	6	3
Cc1ccc(-n2c(SCc3cc(=O)n4ccsc4n3)nnc2-c2cccnc2)c(C)c1	-6	8	-5	17*	0	6	-3
S=c1[nH]nc(-c2ccncc2)n1/N=C/C=C/c1ccco1	-1	8	4	19*	17	4	2
